Hits are enriched below; roughly 1.8% of the tested compounds scored in any of these assays.
eLon inh – inhibits E. coli Lon protease | 360,000 compounds, 0.42% hits | AID 602123 | purified E. coli Lon protease, fluorescence polarization | inhibition, % at 7.94 µM | P0A9M0; in the data active = inhibition above about 13%, passing the limit was not always enough
Tb MetRS inh – Trypanosoma brucei MetRS inhibition | inhibition, % at 11.9 µM | AID 624268 | 360,000 compounds, 0.4% hits | purified T. brucei MetRS, ATP depletion, Kinase-Glo luminescence;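 active = inhibition above a per-plate cutoff of the control wells' mean inhibition plus 3 SD, cut at about 5.5% in these data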
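Dosing: 11.9 µM compound single dose, 0.9% DMSO; Assay system: purified T. brucei MetRS enzyme; Measured by: Kinase-Glo luciferase luminescence reporting remaining unconsumed ATP; Schedule: 15 min plus 2 h at 25 °C.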
MT1-MMP act inh – MT1-MMP (human) activation inhibition. 360,000 compounds, 0.061% hits. HT1080 RFP-PRO-GFP cells, GFP/RFP ratio fluorescence, overnight; percent of plate control window, DMSO zero. P50281. GFP/RFP ratio change, % at 20 µM. AID 651647;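 active = GFP/RFP ratio change of at least 30% with cell ATP level not reduced by more than half and red fluorescence within 50% of control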
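Test system: HT1080 RFP-PRO-GFP cells; Benchmarks: DMSO and RFP-L50D-GFP cell wells; Timing: cells overnight before dosing, compound overnight, 37 °C, 5% CO2; Compound: one 20 µM compound dose with 1% DMSO; Read-out: GFP/RFP fluorescence ratio.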
SKN-1 inh – blocks SKN-1 activity in C. elegans; C. elegans VP596 Pgst-4::GFP/RFP ratio, acrylamide-induced, 24 h; inhibition, % at 21.8 µM; 360,000 compounds, 0.49% hits; AID 624304;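 active = interference check ratio from 0.5 to 1.5 plus GFP to RFP signal ratio inhibition reaching or exceeding a fixed threshold, cut at about 30% in these data, passing the limit was not always enough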
iPSC survival up – hiPSC single-cell survival enhancement; survival enhancement, % at 20 µM; 360,000 compounds, 0.044% hits; ATPlite luminescence; 100% = ROCK inhibitor wells, 0% = DMSO; in the data active = survival enhancement above about 18%;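 also: cells exposed to compounds for 16 hours before the ATP read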
PREPL inh – human PREPL enzyme inhibition. Q4J6C6. recombinant PREPL, fluorescence polarization activity-based probe. inhibition, % at 5.96 µM. 320,000 compounds, 0.68% hits; in the data active = inhibition above about 43%
Target sequence (Q4J6C6 whole entry, looked up): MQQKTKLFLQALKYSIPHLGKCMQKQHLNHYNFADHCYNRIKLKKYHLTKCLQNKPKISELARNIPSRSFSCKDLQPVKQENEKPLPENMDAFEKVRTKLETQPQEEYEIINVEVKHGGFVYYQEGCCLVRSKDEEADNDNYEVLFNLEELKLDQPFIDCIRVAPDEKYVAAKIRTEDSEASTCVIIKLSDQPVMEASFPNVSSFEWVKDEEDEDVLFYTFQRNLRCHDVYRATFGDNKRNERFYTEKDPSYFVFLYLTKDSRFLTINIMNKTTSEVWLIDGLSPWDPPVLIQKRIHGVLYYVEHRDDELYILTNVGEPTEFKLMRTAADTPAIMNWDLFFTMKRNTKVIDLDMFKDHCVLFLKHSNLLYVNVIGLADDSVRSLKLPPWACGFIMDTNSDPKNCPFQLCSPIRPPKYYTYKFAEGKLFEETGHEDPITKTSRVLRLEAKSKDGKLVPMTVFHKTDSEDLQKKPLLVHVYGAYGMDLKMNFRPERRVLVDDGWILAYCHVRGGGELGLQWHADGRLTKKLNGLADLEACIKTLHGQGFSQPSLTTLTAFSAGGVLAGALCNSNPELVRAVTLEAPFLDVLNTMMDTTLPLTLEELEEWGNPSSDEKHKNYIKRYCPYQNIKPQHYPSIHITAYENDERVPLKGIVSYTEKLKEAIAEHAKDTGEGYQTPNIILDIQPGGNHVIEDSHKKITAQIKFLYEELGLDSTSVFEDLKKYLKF
Each line names hits and unclear results; the compound was inactive in the other large screens.

Cc1ccccc1OCCNc1cc(N2CCN(CCO)CC2)ccc1[N+](=O)[O-]	none
C(=N\Nc1nc2ccccc2[nH]1)/c1ccccn1	none (no result: PREPL inh)
Cc1cc(C)n2c(SCc3c(C)noc3C)nnc2n1	SKN-1 inh 32.8
CC(C)C12CN3CC(C(C)C)(CN(C1)C3c1ccccc1O)C2=O (centres undefined)	iPSC survival up 21
Cc1oc(C)c2c(=O)ccc3c(c12)OC(N)=C(C#N)C3c1ccccc1 (centres undefined)	SKN-1 inh 48.1
Cc1cc2ccccc2n1CCNC(=O)C(C)(C)C	none
Cc1ccc(NC(=O)COc2nsnc2N2CCOCC2)cc1Cl	none
Cc1ccc(OC(=O)c2ccccc2)cc1C	none (no result: PREPL inh)
FC(F)(F)c1ccccc1Cc1c(-c2ccccc2)nc2ccc(Br)cn12	SKN-1 inh 48 (no result: PREPL inh)
CC[C@@H]1CCC[C@@H](O)[C@@H](C)C(=O)O[C@H](C)[C@@H](C)C/C=C(C)/C(OC)=C\C(=O)N(C)C([C@@H](C)CC)C(=O)N(C)[C@@H](C(C)C)C(=O)N(C)[C@@H](COC)C(=O)N2CCC[C@H]2C(=O)N(C)[C@@H](C(C)C)C(=O)N2CCC[C@H]2C(=O)O1 (some centres undefined)	SKN-1 inh 44.0 (no result: PREPL inh)
CC1(C)CC(=O)C2=C(C1)Nc1ccccc1NC2c1cccc(F)c1 (centres undefined)	none (no result: PREPL inh)
Cc1ccc(S(=O)(=O)Nc2cccc3ncccc23)cc1	none
CC(C)CCN1C(=O)CC(NNC(=O)c2ccc(S(=O)(=O)N3CCCC3)cc2)C1=O (centres undefined)	none
CC(C)OC(=O)n1c(=S)oc2ccccc21	none
COc1ccc(N2CCN(C(=O)CCCCCn3c(=O)[nH]c4ccsc4c3=O)CC2)cc1	none
Cc1ccc2ccccc2c1C(O)c1ncc(-c2ccccc2)[nH]1 (centres undefined)	none (no result: PREPL inh)
Cc1ccc(NC(=O)c2ccc(F)cc2F)cc1	SKN-1 inh 40.9
Cc1ccc(N/C=C/C(=O)c2cccs2)cc1	SKN-1 inh 42
Cn1c(N=Nc2ccc(N3CCOCC3)cc2)[n+](C)c2ccccc21	SKN-1 inh 39.5 (no result: PREPL inh)
CCC(C)(C)n1nnnc1C(C(C)C)N(CCCO)Cc1cc2cc(C)ccc2[nH]c1=O (centres undefined)	SKN-1 inh 43.7
CC(C)C/C=C1\CCc2c([nH]c3ccccc23)C1=O	none
Cc1c(C#N)c(O)[nH]c(=O)c1N=Nc1ccc(S(N)(=O)=O)cc1	SKN-1 inh 38.0
O=C(CCCC(=O)NN=Cc1ccc(Cl)cc1Cl)NN=Cc1ccc(Cl)cc1Cl	none (no result: PREPL inh)
O=C(c1cc2c(s1)CCCC2)n1cccn1	PREPL inh 68.0
CC(C)CCNC(=O)NC(=O)COc1c(F)c(F)cc(F)c1F	SKN-1 inh 59.6
CCC(Sc1ccc2nnc(-c3cccnc3)n2n1)C(=O)O (centres undefined)	iPSC survival up 23
Cc1cccc(C)c1OCC(=O)Nc1nnc(C2CCCO2)s1 (centres undefined)	SKN-1 inh 36.5
COc1ccc(CC(=O)Nc2cc(S(=O)(=O)N3CCOCC3)ccc2N2CCOCC2)cc1	SKN-1 inh 36.0
O=C(C1CCN(c2ccc(N3CCOCC3)nn2)CC1)N1CCN(c2ccc(F)cc2)CC1	PREPL inh 65
COc1ccc(S(=O)(=O)N2CCCCC2)cc1NC(=O)CN(Cc1ccco1)Cc1ccco1	none
CN(C)c1nc(SCc2ccccc2Cl)nc2c1CCCC2	SKN-1 inh 30.7
COc1cc(CNCc2ccccn2)ccc1OCc1ccc(Cl)c(Cl)c1	PREPL inh 49
O=C(/C=C/Nc1ccccc1F)c1cccs1	SKN-1 inh 85
CCOC(=O)C1=C(Cc2ccc(OC)cc2)C(=O)c2ccccc2C1=O	eLon inh 28 (no result: PREPL inh)
Cc1nc(NC(=O)c2cccs2)ccc1Br	SKN-1 inh 36.2
COCCN1C(=O)COc2ccccc2C1C(=O)Nc1ccc2c(c1)OCCO2 (centres undefined)	none (no result: PREPL inh)
N#Cc1ccccc1S(=O)c1ccccc1C(=O)Nc1ccccc1 (centres undefined)	none

Assay outcomes as filed in PubChem BioAssay.
